In ChEMBL document CHEMBL4020839, “Class I HDAC Inhibitors Display Different Antitumor Mechanism in Leukemia and Prostatic Cancer Cells Depending on Their p53 Status” (J Med Chem, 2018):
Calls of active or inactive are those of the source. The rule behind the calls is not given here.

Tests used:
Histone deacetylase 8 = biological target: T1, Histone deacetylase 8 (Homo sapiens, UniProt Q9BY41); assay: Inhibition of full length recombinant human C-terminal His-tagged HDAC8 expressed in baculovirus expression system using Boc-Lys(trifluoroacetyl)-AMC as substrate preincubated for 1 hr followed by substrate addition measured after 2 hrs by fluorescence assay
T1 sequence (Q9BY41 whole entry): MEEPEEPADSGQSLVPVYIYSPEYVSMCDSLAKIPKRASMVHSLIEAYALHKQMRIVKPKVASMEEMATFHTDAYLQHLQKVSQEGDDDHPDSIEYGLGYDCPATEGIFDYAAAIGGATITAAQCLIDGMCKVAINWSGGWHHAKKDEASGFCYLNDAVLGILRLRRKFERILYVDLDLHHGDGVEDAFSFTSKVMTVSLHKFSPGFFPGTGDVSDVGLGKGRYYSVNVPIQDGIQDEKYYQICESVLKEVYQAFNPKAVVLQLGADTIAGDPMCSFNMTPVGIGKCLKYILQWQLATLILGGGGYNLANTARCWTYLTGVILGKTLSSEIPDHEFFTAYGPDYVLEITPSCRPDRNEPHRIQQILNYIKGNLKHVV
Procedure, shortened: (§1)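 Recombinant HDAC incubated with serial compound dilutions at 30 °C for 1 h. Reaction run 2 h at 30 °C, stopped with developer containing trypsin and TSA. Fluorescence read after 30 min at 360/460 nm. Inhibition relative to control wells; IC50 from variable-slope fit.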

[1] = biological target: T2, Protein deacetylase HDAC6 (Homo sapiens) (UniProt Q9UBN7); assay: Inhibition of HDAC6 in human PC3 cells assessed as increase in acetylated tubulin level at 1 to 2 uM after 24 hrs by Western blot method; type: cell-based
T2 sequence (whole entry): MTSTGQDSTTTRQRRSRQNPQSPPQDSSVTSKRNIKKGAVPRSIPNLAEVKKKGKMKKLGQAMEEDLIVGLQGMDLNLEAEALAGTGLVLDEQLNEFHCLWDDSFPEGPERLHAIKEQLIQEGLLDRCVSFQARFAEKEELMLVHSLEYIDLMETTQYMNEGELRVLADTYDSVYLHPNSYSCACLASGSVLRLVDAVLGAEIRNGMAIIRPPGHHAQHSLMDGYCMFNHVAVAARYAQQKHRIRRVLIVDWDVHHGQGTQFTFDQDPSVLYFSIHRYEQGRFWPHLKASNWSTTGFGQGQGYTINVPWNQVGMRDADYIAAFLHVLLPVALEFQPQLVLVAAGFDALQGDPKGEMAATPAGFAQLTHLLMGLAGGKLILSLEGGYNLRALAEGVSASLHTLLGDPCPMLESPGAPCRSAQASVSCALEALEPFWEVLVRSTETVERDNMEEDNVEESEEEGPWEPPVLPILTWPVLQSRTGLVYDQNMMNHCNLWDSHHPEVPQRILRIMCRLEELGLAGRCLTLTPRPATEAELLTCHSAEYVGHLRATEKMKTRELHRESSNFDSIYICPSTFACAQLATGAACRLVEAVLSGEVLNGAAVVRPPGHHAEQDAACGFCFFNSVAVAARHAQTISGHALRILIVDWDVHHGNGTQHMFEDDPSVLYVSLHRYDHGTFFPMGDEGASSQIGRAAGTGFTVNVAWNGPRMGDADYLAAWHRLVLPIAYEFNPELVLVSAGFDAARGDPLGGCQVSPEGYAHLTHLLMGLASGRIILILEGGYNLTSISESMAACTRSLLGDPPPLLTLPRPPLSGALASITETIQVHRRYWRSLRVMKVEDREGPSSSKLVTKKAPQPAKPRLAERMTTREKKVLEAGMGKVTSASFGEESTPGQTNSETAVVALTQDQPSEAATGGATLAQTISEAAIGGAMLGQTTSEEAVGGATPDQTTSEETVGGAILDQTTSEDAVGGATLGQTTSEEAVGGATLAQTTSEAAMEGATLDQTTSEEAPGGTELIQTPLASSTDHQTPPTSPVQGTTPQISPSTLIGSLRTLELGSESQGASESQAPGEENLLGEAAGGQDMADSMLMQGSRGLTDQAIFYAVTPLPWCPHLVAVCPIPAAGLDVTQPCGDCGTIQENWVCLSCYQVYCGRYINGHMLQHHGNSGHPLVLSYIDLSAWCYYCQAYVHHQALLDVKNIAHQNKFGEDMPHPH
Procedure, shortened: (§2)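 MV4-11 (1,500,000/well) or PC-3 (300,000/well) grown 12 h, then treated 24 h at 1 and 2 μM, with 5 μM SAHA as reference. RIPA lysis, sonication and centrifugation, BCA normalization. NuPAGE 4–12% Bis-Tris gel in MES, transfer, primary antibodies 1/1000 overnight at 4 °C. Actin as loading control.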

MV4-11 [2] = assay: Downregulation of HDAC1 protein expression in human MV4-11 cells at 1 to 2 uM after 24 hrs by Western blot method; type: functional, cell-based; procedure, shortened: as §2
Histone deacetylase 4 = Histone deacetylase 4 (Homo sapiens, UniProt P56524); assay: Inhibition of recombinant human N-terminal GST-tagged/C-terminal His-tagged HDAC4 (627 to 1084 residues) expressed in baculovirus expression system using Boc-Lys(trifluoroacetyl)-AMC as substrate preincubated for 1 hr followed by substrate addition measured after 2 hrs by fluorescence assay; procedure, shortened: as §1
PC-3 = assay: Induction of apoptosis in human PC3 cells assessed as increase in cleaved PARP level at 1 to 2 uM after 24 hrs by Western blot method; type: functional, cell-based; procedure, shortened: as §2
[3] = biological target: Histone deacetylase 3/Nuclear receptor corepressor 2 (HDAC3/NCoR2) (Homo sapiens, UniProt O15379); assay: Inhibition of full length recombinant human C-terminal His-tagged HDAC3/N-terminal GST-tagged NCOR2 co-expressed in baculovirus expression system using Boc-Lys(acetyl)-AMC as substrate preincubated for 1 hr followed by substrate addition measured after 2 hrs by fluorescence assay; procedure, shortened: as §1
Histone deacetylase 1 = Histone deacetylase 1 (Homo sapiens, UniProt Q13547); assay: Inhibition of full length recombinant human C-terminal FLAG/His-tagged HDAC1 expressed in baculovirus expression system using Boc-Lys(acetyl)-AMC as substrate preincubated for 1 hr followed by substrate addition measured after 2 hrs by fluorescence assay; procedure, shortened: as §1
Histone deacetylase 2 [4] = biological target: T3, Histone deacetylase 2 (Homo sapiens, UniProt Q92769); assay: Inhibition of full length recombinant human C-terminal FLAG/His-tagged HDAC2 expressed in baculovirus expression system using Boc-Lys(acetyl)-AMC as substrate preincubated for 1 hr followed by substrate addition measured after 2 hrs by fluorescence assay; procedure, shortened: as §1
MV4-11 [5] = assay: Downregulation of HDAC6 protein expression in human MV4-11 cells at >= 0.5 uM after 24 hrs by Western blot analysis; type: functional, cell-based
Procedure, shortened: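 MV4-11 cells treated 24 h at 0.25, 0.5, 1 and 2 μM, with 5 μM SAHA as reference. RIPA lysates normalized by BCA, run on 4–12% Bis-Tris gels, probed with primary antibodies at 1/1000 overnight at 4 °C. HDAC6 and acetylated histones/tubulin detected; actin as loading control. Representative of n = 2.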

Histone deacetylase 2 [6] = biological target: T3, Histone deacetylase 2; details: 0.25 to 2 uM

T3 sequence (Q92769 whole entry): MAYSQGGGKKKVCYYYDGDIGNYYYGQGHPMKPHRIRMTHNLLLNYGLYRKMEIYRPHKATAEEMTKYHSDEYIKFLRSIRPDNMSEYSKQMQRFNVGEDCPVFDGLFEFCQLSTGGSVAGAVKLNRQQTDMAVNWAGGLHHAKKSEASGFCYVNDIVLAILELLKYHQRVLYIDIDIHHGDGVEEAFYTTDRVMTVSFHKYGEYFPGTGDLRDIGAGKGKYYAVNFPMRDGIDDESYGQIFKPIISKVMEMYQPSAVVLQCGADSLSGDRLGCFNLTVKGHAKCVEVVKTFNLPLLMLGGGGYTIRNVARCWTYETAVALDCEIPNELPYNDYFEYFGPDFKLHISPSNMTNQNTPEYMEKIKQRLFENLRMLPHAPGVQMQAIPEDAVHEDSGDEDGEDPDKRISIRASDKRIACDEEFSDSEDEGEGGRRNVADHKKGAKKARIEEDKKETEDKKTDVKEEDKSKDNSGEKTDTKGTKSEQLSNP
Chain of Histone deacetylase 3/Nuclear receptor corepressor 2 (HDAC3/NCoR2) (O15379 whole entry): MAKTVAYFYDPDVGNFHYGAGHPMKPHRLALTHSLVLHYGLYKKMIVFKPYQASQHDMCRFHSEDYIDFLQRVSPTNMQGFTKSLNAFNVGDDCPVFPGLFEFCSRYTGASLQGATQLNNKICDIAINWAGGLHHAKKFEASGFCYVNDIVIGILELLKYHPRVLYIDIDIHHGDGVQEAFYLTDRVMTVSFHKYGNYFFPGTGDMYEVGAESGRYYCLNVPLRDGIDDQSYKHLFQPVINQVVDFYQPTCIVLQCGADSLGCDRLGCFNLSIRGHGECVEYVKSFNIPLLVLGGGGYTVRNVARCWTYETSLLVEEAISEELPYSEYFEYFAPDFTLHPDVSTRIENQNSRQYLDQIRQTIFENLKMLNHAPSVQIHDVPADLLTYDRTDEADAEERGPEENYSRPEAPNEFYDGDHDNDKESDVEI
Chain of Histone deacetylase 3/Nuclear receptor corepressor 2 (HDAC3/NCoR2) (Q9Y618 whole entry, further chain): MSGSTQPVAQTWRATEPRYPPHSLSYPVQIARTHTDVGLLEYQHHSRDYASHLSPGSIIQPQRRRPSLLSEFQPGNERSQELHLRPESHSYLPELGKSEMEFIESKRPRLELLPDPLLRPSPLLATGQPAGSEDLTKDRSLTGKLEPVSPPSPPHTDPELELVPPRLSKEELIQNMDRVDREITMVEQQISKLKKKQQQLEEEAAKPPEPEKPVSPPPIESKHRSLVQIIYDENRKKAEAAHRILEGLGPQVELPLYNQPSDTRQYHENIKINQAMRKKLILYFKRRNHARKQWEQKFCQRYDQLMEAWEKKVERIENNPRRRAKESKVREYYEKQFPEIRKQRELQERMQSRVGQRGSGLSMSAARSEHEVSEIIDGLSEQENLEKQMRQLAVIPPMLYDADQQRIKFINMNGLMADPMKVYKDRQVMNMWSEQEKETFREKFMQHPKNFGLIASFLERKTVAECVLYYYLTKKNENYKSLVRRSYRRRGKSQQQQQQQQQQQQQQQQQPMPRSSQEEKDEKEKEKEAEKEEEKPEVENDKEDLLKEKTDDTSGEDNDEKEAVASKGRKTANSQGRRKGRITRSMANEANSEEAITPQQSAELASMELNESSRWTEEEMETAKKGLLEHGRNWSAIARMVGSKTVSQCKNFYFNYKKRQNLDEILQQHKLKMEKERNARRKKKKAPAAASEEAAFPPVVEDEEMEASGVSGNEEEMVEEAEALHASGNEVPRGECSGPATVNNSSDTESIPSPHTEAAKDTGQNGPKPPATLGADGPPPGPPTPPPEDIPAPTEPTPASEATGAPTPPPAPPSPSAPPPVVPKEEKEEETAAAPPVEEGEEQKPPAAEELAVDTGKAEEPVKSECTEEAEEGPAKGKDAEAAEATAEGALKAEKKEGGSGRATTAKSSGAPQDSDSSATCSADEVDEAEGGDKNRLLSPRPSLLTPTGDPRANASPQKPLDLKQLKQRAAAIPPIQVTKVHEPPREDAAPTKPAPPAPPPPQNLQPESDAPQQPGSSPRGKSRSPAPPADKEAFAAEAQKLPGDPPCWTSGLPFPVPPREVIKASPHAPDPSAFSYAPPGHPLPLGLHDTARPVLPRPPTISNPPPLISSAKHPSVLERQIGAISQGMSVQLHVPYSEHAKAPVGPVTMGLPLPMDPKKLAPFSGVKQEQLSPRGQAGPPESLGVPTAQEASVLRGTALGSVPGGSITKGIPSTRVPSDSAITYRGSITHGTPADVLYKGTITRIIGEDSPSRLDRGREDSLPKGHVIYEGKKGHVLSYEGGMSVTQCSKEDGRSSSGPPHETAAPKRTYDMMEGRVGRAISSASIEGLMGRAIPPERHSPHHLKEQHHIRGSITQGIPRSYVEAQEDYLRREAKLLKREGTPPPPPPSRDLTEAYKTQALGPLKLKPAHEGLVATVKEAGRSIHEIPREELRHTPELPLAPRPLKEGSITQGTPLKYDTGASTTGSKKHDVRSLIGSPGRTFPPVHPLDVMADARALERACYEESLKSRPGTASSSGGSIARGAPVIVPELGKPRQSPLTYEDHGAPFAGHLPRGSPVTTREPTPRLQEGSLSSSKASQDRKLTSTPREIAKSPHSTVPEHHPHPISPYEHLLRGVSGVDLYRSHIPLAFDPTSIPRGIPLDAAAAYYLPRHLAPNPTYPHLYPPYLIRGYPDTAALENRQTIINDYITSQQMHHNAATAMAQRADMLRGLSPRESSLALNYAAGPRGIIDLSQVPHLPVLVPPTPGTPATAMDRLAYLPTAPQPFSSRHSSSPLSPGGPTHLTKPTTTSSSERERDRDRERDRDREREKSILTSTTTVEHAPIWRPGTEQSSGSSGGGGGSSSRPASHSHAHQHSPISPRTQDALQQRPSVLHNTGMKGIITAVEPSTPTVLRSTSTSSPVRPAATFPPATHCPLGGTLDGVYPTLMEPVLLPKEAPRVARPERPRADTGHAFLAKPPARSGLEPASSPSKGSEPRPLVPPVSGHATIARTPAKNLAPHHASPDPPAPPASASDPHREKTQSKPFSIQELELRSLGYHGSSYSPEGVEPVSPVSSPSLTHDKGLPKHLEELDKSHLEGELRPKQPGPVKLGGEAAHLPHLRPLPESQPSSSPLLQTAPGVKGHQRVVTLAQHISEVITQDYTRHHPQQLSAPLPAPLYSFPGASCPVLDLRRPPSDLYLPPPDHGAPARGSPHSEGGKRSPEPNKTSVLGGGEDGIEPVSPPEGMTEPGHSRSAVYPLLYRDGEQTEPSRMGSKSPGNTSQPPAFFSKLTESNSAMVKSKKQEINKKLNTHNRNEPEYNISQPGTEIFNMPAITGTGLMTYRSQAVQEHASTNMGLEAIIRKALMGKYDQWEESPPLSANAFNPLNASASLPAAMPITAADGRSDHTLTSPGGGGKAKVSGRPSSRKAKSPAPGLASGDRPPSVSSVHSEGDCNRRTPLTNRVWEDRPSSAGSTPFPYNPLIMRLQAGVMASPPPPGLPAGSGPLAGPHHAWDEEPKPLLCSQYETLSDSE
Chain of Histone deacetylase 4 (P56524 whole entry, the tested form may be a part): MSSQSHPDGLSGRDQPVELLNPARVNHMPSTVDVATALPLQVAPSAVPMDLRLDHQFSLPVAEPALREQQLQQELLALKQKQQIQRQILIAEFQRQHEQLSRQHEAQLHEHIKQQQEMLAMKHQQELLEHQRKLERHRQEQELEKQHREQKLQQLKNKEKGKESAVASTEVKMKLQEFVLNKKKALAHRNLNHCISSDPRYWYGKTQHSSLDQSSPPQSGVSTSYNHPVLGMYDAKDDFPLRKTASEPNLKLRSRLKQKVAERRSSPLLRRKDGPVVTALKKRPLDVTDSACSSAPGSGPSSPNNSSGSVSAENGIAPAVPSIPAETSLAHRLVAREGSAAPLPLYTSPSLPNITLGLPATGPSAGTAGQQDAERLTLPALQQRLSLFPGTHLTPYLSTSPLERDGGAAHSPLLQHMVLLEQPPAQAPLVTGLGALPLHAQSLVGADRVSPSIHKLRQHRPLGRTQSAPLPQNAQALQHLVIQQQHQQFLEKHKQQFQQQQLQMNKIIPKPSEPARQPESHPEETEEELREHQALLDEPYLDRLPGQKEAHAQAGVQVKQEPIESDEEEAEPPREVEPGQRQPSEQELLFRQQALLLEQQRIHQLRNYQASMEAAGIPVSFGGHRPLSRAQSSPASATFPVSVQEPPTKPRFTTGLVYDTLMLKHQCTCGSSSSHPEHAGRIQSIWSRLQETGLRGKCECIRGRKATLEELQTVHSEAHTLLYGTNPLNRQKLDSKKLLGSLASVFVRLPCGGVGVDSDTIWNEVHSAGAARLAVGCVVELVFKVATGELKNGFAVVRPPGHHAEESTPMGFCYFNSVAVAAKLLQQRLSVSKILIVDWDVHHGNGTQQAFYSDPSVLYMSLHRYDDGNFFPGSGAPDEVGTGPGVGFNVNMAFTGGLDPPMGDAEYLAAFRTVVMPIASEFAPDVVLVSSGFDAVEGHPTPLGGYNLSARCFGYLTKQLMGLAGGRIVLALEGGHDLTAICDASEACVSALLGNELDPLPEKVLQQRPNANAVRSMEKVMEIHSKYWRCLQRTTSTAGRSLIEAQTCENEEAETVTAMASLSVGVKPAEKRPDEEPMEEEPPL
Chain of Histone deacetylase 1 (Q13547 whole entry): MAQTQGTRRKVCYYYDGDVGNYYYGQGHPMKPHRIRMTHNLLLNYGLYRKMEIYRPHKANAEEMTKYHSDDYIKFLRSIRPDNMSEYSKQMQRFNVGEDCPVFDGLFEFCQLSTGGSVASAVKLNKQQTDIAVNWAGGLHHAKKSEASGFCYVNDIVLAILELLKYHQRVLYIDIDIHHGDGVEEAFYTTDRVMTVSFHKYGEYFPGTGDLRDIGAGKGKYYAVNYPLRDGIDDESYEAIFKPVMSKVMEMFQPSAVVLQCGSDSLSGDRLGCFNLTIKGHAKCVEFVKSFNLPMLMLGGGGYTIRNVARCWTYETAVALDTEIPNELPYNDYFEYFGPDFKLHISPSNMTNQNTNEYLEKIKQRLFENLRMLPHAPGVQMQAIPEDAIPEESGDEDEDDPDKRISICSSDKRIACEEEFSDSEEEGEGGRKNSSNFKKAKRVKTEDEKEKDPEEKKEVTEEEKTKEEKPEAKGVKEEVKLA

IC50 (Histone deacetylase 8): 626 nM
inhibition [1]: inactive
IC50 (Histone deacetylase 4): > 50 µM
IC50 [3]: 1.41 nM
IC50 (Histone deacetylase 1): 9.54 nM
IC50 (Histone deacetylase 2 [4]): 28 nM
inhibition (Histone deacetylase 2 [6]): Active
Compound: CCCNNC(=O)c1ccc(NC(=O)[C@H](Cc2c[nH]c3ccccc23)NC(=O)c2ccc(OC)cc2)cc1
Activity (MV4-11 [2]): inactive
Activity (PC-3): inactive
Activity (MV4-11 [5]): Active
